Measurements published in ChEMBL document CHEMBL1138787, “Synthesis and evaluation of nitrofuranylamides as novel antituberculosis agents” (J Med Chem, 2004).

Tests used:
[1] = test system: Mycobacterium tuberculosis; experiment: Activity against Mycobacterium tuberculosis H37Ra; type: functional
Outline: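 Microbroth dilution in microtiter plates. H37Ra grown in Middlebrook 7H9 to OD650 0.4-0.6, then diluted to OD650 0.01. 100 µL of cells added to serial compound dilutions and incubated 37 °C for 8 days, growth read visually. MIC90 taken as wells with >90% growth inhibition; isoniazid positive control on every plate.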

[2] = test system: Mycobacterium tuberculosis; experiment: Viable Mycobacterium tuberculosis in lungs of infected Mice after an 8-day drug treatment; Dose is 300 mg/kg; type: functional, Lung
Outline: (§1)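 C57BL/6 interferon-γ gene-depleted (GKO) mice infected by low-dose aerosol. Eight daily treatments started 18 days postinfection. At day 28, lung and spleen homogenates serially diluted onto Middlebrook 7H11 agar and incubated 4 weeks at 37 °C. CFU log-transformed and reported ±SEM; one-way Dunnett multiple-comparison ANOVA, significance at 95% confidence.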

[3] = test system: Mycobacterium tuberculosis; experiment: Viable Mycobacterium tuberculosis in spleen of infected Mice after an 8-day drug treatment; Dose is 300 mg/kg; type: functional; outline: as §1
[4] = target: UDP-galactopyranose mutase (Mycobacterium tuberculosis, UniProt P9WIQ1); experiment: Inhibition of Mycobacterium tuberculosis UDP-galactose mutase expressed in Escherichia coli UDP-6 [3H]- Galf; design: species or system H37Rv
Sequence of UDP-galactopyranose mutase (P9WIQ1 whole entry): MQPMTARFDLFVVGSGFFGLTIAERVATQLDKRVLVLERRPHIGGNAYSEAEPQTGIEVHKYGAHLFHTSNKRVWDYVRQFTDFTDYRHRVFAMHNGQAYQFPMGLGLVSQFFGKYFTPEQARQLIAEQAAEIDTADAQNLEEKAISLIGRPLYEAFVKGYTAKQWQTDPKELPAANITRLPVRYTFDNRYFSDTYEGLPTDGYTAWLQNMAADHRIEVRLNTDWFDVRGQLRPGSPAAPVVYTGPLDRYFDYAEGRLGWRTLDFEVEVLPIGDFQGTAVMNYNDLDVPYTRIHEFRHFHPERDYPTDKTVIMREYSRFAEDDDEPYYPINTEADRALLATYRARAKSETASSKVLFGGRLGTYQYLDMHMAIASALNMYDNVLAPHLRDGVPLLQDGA
Outline: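 Reverse-direction radiometric Glf assay on crude soluble enzyme extract, preactivated 30 min at 37 °C in 25 mM MOPS with NADH and FAD. Each 25 µL well held MOPS pH 7.2, MgCl2, NADH, FAD, 2.3 µg protein, 20 pmol UDP-6-[3H]Galf and 1 µL DMSO. Inhibitors at 100-6.3 µM; reaction 5-20 min. Conversion read by HPLC or periodate filter-plate counting; IC50 calculated.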

[5] = test system: Vero; experiment: Selectivity is the ratio of cytotoxicity compared to TBMIC; type: functional
Outline: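 Ratio of VERO cell toxicity IC50 to M. tuberculosis H37Ra MIC. VERO monolayers were exposed to 3-fold compound dilutions for 72 h, and viability was read by tetrazolium reduction at 490 nm, with untreated and SDS-lysed cells as 0% and 100%. MIC was by microbroth dilution in 7H9 (OD650 0.01 inoculum), 37 °C for 8 days, with visual 90% growth inhibition.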

[6] = The protein binding is expressed as percent bound as determined by VolSurf; type: ADME; conditions: read-out: Protein binding (converted)
[7] = test system: Mycobacterium tuberculosis; experiment: Viable Mycobacterium tuberculosis in spleen of infected Mice after an 8-day drug treatment; Dose is 150 mg/kg; type: functional; outline: as §1
[8] = test system: Mycobacterium tuberculosis; experiment: Viable Mycobacterium tuberculosis in lungs of infected Mice after an 8-day drug treatment; Dose is 150 mg/kg; type: functional, Lung; outline: as §1
[9] = test system: Mycobacterium tuberculosis; experiment: Viable Mycobacterium tuberculosis in spleen of infected Mice after an 8-day drug treatment; Dose is 25 mg/kg; type: functional; outline: as §1
[10] = test system: Mycobacterium tuberculosis; experiment: Viable Mycobacterium tuberculosis in lungs of infected Mice after an 8-day drug treatment; Dose is 25 mg/kg; type: functional, Lung; outline: as §1

Structure (SMILES) | TBMIC [1] [µg/mL] | Activity [2] [log CFU] | Activity [3] [log CFU] | IC50 [4] [µM] | Selectivity index [5] | fraction unbound [6] | Activity [7] [log CFU] | Activity [8] [log CFU] | Activity [9] [log CFU] | Activity [10] [log CFU]
O=C(Nc1cccc(Cl)c1)c1ccc([N+](=O)[O-])o1 | 0.8 | 8.3 | 7.3 | 56.3 | 8.6 | – | – | – | – | –
CN(C(=O)c1ccc([N+](=O)[O-])o1)c1ccccc1 | 3.12 | – | – | 260 | 7.6 | 0.332 | – | – | – | –
COc1ccc(CCNC(=O)c2ccc([N+](=O)[O-])o2)cc1OC | 0.4 | – | – | 165 | 68.6 | 0.303 | – | – | – | –
O=C(Nc1cc[nH]n1)c1ccc([N+](=O)[O-])o1 | 6.25 | – | – | 729 | 1.2 | 0.513 | – | – | – | –
O=C(NC1CCCCC1)c1ccc([N+](=O)[O-])o1 | 3.1 | – | – | 281 | 2.9 | 0.352 | – | – | – | –
O=C(NC1CCc2ccccc21)c1ccc([N+](=O)[O-])o1 (configuration not stated) | 3.1 | – | – | 264 | 3.3 | 0.23 | – | – | – | –
COc1cccc(CNC(=O)c2ccc([N+](=O)[O-])o2)c1OC | 1.2 | – | – | 464 | – | 0.356 | – | – | – | –
COc1ccc(NC(=O)c2ccc([N+](=O)[O-])o2)cc1 | 0.4 | – | – | 160 | 53.6 | 0.369 | – | – | – | –
O=C(Nc1cccnc1)c1ccc([N+](=O)[O-])o1 | 6.25 | – | – | 206 | 2.1 | 0.447 | – | – | – | –
O=C(Nc1cccc(OCc2ccccc2)c1)c1ccc([N+](=O)[O-])o1 | 12.5 | – | – | 82.8 | – | 0.13 | – | – | – | –
O=C(NC12CC3CC(CC(C3)C1)C2)c1ccc([N+](=O)[O-])o1 | 3.1 | – | – | 169 | – | – | – | – | – | –
COc1cccc2sc(NC(=O)c3ccc([N+](=O)[O-])o3)nc12 | 1.6 | – | – | 210 | – | 0.257 | – | – | – | –
COc1cccc(NC(=O)c2ccc(S(=O)(=O)c3ccccc3)o2)c1 | 6.25 | – | – | 64.4 | 4.1 | 0.485 | – | – | – | –
O=C(Nc1ccccn1)c1ccc([N+](=O)[O-])o1 | 3.12 | – | – | 227 | 3.5 | 0.438 | – | – | – | –
O=C(NCc1ccccn1)c1ccc([N+](=O)[O-])o1 | 0.8 | – | – | 481 | – | 0.427 | – | – | – | –
O=C(NCc1ccccc1Cl)c1ccc([N+](=O)[O-])o1 | 1.6 | – | – | 53.4 | 7.3 | 0.313 | – | – | – | –
COc1ccc(CCNC(=O)c2ccc([N+](=O)[O-])o2)cc1 | 0.8 | – | – | 58.6 | 25.6 | 0.288 | – | – | – | –
COc1cccc(NC(=O)c2ccc([S+]([O-])c3ccccc3)o2)c1 (configuration not stated) | 6.25 | – | – | – | 10.4 | 0.39 | – | – | – | –
COc1ccc(CNC(=O)c2ccc([N+](=O)[O-])o2)cc1OC | 0.2 | 6.5 | 6 | 75.1 | 90.9 | 0.363 | – | – | – | –
O=C(NCc1ccco1)c1ccc([N+](=O)[O-])o1 | 6.25 | – | – | 246 | 0.7 | 0.38 | – | – | – | –
COc1ccc(N(C)C(=O)c2ccc([N+](=O)[O-])o2)cc1 | 6.25 | – | – | 500 | 4 | 0.395 | – | – | – | –

Structure (SMILES) | TBMIC [1] [µg/mL] | Activity [2] [log CFU] | Activity [3] [log CFU] | IC50 [4] [µM] | Selectivity index [5] | fraction unbound [6] | Activity [7] [log CFU] | Activity [8] [log CFU] | Activity [9] [log CFU] | Activity [10] [log CFU]
O=C(Nc1cccc(F)c1)c1ccc([N+](=O)[O-])o1 | 0.8 | 8.4 | 7 | 112 | 11.6 | 0.334 | – | – | – | –
COc1cc(CNC(=O)c2ccc([N+](=O)[O-])o2)cc(OC)c1OC | 0.8 | – | – | 184 | 29.5 | 0.344 | – | – | – | –
COc1ccc(CNC(=O)c2ccc([N+](=O)[O-])o2)cc1 | 0.1 | – | – | 416 | 163.6 | 0.347 | – | – | – | –
O=C(Nc1cccc(Br)c1)c1ccc([N+](=O)[O-])o1 | 0.6 | – | – | 35.4 | 9.6 | 0.311 | – | – | – | –
N#Cc1ccc(NC(=O)c2ccc([N+](=O)[O-])o2)cc1 | 0.8 | – | – | 393 | 4.4 | 0.249 | – | – | – | –
C[C@H](NC(=O)c1ccc([N+](=O)[O-])o1)c1ccccc1 | 1.6 | – | – | 146 | 16 | 0.259 | – | – | – | –
O=C(Nc1ccccc1)c1ccc([N+](=O)[O-])o1 | 0.8 | – | – | 94.7 | 2.7 | 0.325 | – | – | – | –
O=C(Nc1ccncc1)c1ccc([N+](=O)[O-])o1 | 3.12 | – | – | 184 | 2.2 | 0.446 | – | – | – | –
C[C@@H](NC(=O)c1ccc([N+](=O)[O-])o1)c1ccccc1 | 3.1 | – | – | 150 | 7.6 | 0.289 | – | – | – | –
O=C(c1ccc([N+](=O)[O-])o1)N1CCc2ccccc21 | 0.8 | – | – | – | 9.9 | 0.25 | – | – | – | –
COc1ccc(CNC(=O)c2ccc([N+](=O)[O-])o2)c(OC)c1 | 0.4 | – | – | 111 | 13.5 | 0.409 | – | – | – | –
O=C(Nc1cnccn1)c1ccc([N+](=O)[O-])o1 | 6.25 | – | – | 692 | – | 0.528 | – | – | – | –
COc1cccc(NC(=O)c2ccc([N+](=O)[O-])o2)c1 | 0.8 | – | – | 160 | 23.3 | 0.364 | 7.2 | 8 | – | –
O=C(Nc1cccc(O)c1)c1ccc([N+](=O)[O-])o1 | 1.6 | – | – | 314 | 7.8 | 0.391 | – | – | – | –
O=C(NC1CCCc2ccccc21)c1ccc([N+](=O)[O-])o1 (configuration not stated) | – | – | – | 112 | – | – | – | – | – | –
COc1cc(NC(=O)c2ccc([N+](=O)[O-])o2)ncn1 | 1.6 | – | – | – | – | 0.469 | – | – | – | –
COc1ccccc1CNC(=O)c1ccc([N+](=O)[O-])o1 | 1.6 | – | – | 358 | – | 0.335 | – | – | – | –
O=C(NCCc1ccccc1)c1ccc([N+](=O)[O-])o1 | 1.6 | – | – | 315 | 15.7 | 0.246 | – | – | – | –
NNC(=O)c1ccncc1 [ISONIAZID] | – | – | – | – | – | – | – | – | 3.2 | 5.5
Cc1ncc([N+](=O)[O-])n1CCO [METRONIDAZOLE] | – | – | – | – | – | – | 6.9 | 8.5 | – | –
